pIC50: −log10 of the molar value. Activity calls are given as the source filed them. The rule behind the calls is not given here.
Tests used:
HCT-116 [1] = assay: Anticancer activity against human HCT116 cells after 72 hrs by MTT assay; format: functional, cell-based; conditions: HCT-116, 72 h
Method in brief: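 HCT-116 cells, 3,000 per well, given escalating concentrations (5–160 μM or 1–75 μM depending on compound) in triplicate with 10% FBS. Incubation was 72 h at 37°C, then MTT viability read-out at 595 nm absorbance. IC50 was derived by curve fitting.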

[2] = biological target: Signal transducer and activator of transcription 3 (Homo sapiens) (UniProt P40763); assay: Inhibition of STAT3 SH2 domain phosphorylation at Tyr705 in COX2-negative human HCT116 cells after 24 hrs by Western blot analysis; conditions: HCT-116
Signal transducer and activator of transcription 3 (Homo sapiens), sequence (P40763 whole entry, the tested form may be a part): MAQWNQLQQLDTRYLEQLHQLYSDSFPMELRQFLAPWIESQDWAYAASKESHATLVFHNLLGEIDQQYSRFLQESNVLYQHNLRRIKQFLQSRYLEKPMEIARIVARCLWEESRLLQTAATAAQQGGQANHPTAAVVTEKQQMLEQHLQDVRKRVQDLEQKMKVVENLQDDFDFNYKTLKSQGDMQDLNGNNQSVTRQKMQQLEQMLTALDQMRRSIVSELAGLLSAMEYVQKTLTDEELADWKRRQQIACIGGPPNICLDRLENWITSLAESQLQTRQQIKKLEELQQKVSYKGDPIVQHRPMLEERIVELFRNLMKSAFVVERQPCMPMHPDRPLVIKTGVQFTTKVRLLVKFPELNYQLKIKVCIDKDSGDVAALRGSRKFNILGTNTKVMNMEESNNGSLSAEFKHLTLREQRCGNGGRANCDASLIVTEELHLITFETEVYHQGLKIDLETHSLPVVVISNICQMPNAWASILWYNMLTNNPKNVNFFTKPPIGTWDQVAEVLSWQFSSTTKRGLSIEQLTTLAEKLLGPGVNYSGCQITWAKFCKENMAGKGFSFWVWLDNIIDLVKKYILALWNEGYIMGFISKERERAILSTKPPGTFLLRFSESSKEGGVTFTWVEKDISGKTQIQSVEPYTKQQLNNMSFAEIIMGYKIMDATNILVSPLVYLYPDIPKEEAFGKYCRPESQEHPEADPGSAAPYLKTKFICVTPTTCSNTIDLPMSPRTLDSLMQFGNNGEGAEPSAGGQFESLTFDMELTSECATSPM

HCT-116 [3] = assay: Inhibition of STAT3 protein expression in COX2-negative human HCT116 cells at 10 to 50 uM after 24 hrs by Western blot analysis
[4] = biological target: Signal transducer and activator of transcription 3 (Homo sapiens) (UniProt P40763); assay: Inhibition of IL-6-induced STAT3 phosphorylation in human PANC1 cells at 25 to 50 µM pretreated 2 hrs prior to IL-6 challenge measured after 30 mins; format: cell-based; conditions: PANC-1
Method in brief: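 PANC-1 cells were serum-starved for 24 h, then pretreated with 25 or 50 μM compound for 2 h. They were then stimulated with IL-6 at 50 ng/ml for 30 min, and STAT3 phosphorylation was assessed.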

[5] = biological target: Signal transducer and activator of transcription 1 (Homo sapiens) (UniProt P42224); assay: Inhibition of interferon gamma induced STAT1 phosphorylation in human PANC1 cells at […] pretreated 2 hrs prior to interferon-gamma challenge measured after 30; conditions: PANC-1
Signal transducer and activator of transcription 1 (Homo sapiens), sequence (P42224 whole entry, looked up): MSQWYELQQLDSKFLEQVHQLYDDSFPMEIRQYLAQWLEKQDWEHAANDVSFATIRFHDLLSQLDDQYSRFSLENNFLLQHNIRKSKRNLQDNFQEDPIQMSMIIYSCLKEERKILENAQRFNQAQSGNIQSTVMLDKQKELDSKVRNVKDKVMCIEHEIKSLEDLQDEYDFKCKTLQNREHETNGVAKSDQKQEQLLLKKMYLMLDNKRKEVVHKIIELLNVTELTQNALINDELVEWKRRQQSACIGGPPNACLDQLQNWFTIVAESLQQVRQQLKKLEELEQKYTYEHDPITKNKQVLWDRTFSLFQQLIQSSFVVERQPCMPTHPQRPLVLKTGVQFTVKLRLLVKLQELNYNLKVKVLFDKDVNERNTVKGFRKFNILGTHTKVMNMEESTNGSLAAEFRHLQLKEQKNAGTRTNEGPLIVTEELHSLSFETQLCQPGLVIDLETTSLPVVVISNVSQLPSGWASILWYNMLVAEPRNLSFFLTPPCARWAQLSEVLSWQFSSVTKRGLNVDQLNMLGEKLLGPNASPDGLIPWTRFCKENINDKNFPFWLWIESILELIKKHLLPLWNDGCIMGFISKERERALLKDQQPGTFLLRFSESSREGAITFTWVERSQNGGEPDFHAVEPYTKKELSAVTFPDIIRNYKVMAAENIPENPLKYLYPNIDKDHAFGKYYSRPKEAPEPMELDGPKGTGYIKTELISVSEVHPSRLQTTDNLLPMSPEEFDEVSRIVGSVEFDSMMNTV

Structure (SMILES)	pIC50 (HCT-116 [1])	inhibition [2]	inhibition (HCT-116 [3])	inhibition [4]	inhibition [5]
Cc1ccc(Cc2cc(-c3ccc(Br)cc3)n(-c3ccc(S(N)(=O)=O)cc3)n2)cc1	5.01	Dose-dependent effect	inactive		
NS(=O)(=O)c1ccc(-n2nc(C(=O)NN3CCCCC3)cc2-c2ccc(-c3ccccc3)cc2)cc1	5.00	Dose-dependent effect	inactive		
Cc1ccc(-c2cc(C(F)(F)F)nn2-c2ccc(S(N)(=O)=O)cc2)cc1 [CELECOXIB]	4.36	Dose-dependent effect	inactive	Active	inactive
